According to paper PMC5035790 (Annals of Oncology, 2016):
Marks after values point to notes of the source that are not given here.

System: patients with advanced solid tumors or non-Hodgkin's lymphoma
Assay: Phase I dose-escalation study: safety, tolerability, MTD, adverse events
Format: in vivo, human
In short: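 Adults with advanced solid tumours (plus NHL and type 2 diabetic expansion cohorts) received a 1-h IV infusion on days 1, 8 and 15 of 28-day cycles over 0.1–1.2 mg/kg. Accelerated titration escalated the dose by 100% per cohort. MTD was the highest dose given to six patients with ≤1 DLT. Fasting was 8 h pre- and 3 h post-start on cycle 1 day 1. AEs were assessed at planned times each cycle and at follow-up.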

[1] = diabetic expansion, 0.4 mg/kg, n=6
[2] = solid tumors expansion, 0.8 mg/kg, n=25

COc1c(OCCCN2CCOCC2)ccc2c1N=C(NC(=O)c1cnc(N)nc1)N1CCN=C21 [copanlisib, Copanlisib]
Four: patients who discontinued because of AEs (n=57)
2 (33) n (%): Drug-related hypertension, all grades [1] | Drug-related hypertension, grade 3 [1] | Drug-related nausea, all grades [1]
21%: Drug-related hypertension, all grades (all patients, n=57, text)
five: patients with elevated aminotransferase grade ≥3 (laboratory finding)
7 (28) n (%): Drug-related nausea, all grades [2]
14%: Drug-related hypertension, grade 3 (all patients, n=57, text)
4 (7) n (%): Drug-related rash/desquamation, grade 3 (total, n=57)
3 (100) n (%): Any drug-related AE (cohort 2, 0.2 mg/kg, n=3) | Drug-related nausea, all grades (cohort 2, 0.2 mg/kg, n=3) | Any drug-related AE (cohort 5, 1.2 mg/kg, n=3) | Drug-related hyperglycemia, all grades (cohort 5, 1.2 mg/kg, n=3)
6 (11) n (%): Drug-related fatigue, all grades (total, n=57) | Drug-related oral cavity mucositis, all grades (total, n=57)
12 (21) n (%): Drug-related hypertension, all grades (total, n=57)
16%: diarrhea, all-grade (all patients, n=57, text)
3 (33) n (%): Drug-related diarrhea, all grades (NHL expansion, 0.8 mg/kg, n=9) | Drug-related fatigue, all grades (NHL expansion, 0.8 mg/kg, n=9) | Drug-related hyperglycemia, grade 3 (NHL expansion, 0.8 mg/kg, n=9) | Drug-related hypertension, all grades (NHL expansion, 0.8 mg/kg, n=9) | Drug-related hypertension, grade 3 (NHL expansion, 0.8 mg/kg, n=9) | Drug-related oral cavity mucositis, all grades (NHL expansion, 0.8 mg/kg, n=9)
36 (63) n (%): Drug-related hyperglycemia, all grades (total, n=57)
29 (51) n (%): Drug-related AEs of grade 3 (total, n=57)
1 (14) n (%): Drug-related diarrhea, all grades (cohort 4, 0.8 mg/kg, n=7) | Drug-related hypertension, all grades (cohort 4, 0.8 mg/kg, n=7) | Drug-related nausea, all grades (cohort 4, 0.8 mg/kg, n=7) | Drug-related vomiting, all grades (cohort 4, 0.8 mg/kg, n=7)
1 (33) n (%): Drug-related diarrhea, grade 3 (cohort 2, 0.2 mg/kg, n=3) | Drug-related fatigue, all grades (cohort 2, 0.2 mg/kg, n=3) | Drug-related hyperglycemia, all grades (cohort 2, 0.2 mg/kg, n=3) | Drug-related oral cavity mucositis, all grades (cohort 2, 0.2 mg/kg, n=3) | Drug-related vomiting, all grades (cohort 2, 0.2 mg/kg, n=3) | Drug-related AEs of grade 3 (cohort 3, 0.4 mg/kg, n=3) | Drug-related hyperglycemia, all grades (cohort 3, 0.4 mg/kg, n=3) | Drug-related hypertension, all grades (cohort 3, 0.4 mg/kg, n=3) | Drug-related hypertension, grade 3 (cohort 3, 0.4 mg/kg, n=3) | Drug-related AEs of grade 4 (cohort 5, 1.2 mg/kg, n=3) | Drug-related hyperglycemia, grade 3 (cohort 5, 1.2 mg/kg, n=3) | Drug-related nausea, all grades (cohort 5, 1.2 mg/kg, n=3) | Drug-related vomiting, all grades (cohort 5, 1.2 mg/kg, n=3)
3 (50) n (%): Drug-related AEs of grade 3 [1]
25%: dose modifications caused by drug-related AEs (14 of 57 patients)
2 (22) n (%): Drug-related rash/desquamation, all grades (NHL expansion, 0.8 mg/kg, n=9)
4 (57) n (%): Drug-related AEs of grade 3 (cohort 4, 0.8 mg/kg, n=7) | Drug-related hyperglycemia, grade 3 (cohort 4, 0.8 mg/kg, n=7)
8 (32) n (%): Drug-related hyperglycemia, grade 3 [2]
15 (60) n (%): Drug-related hyperglycemia, all grades [2]
7 (100) n (%): Any drug-related AE (cohort 4, 0.8 mg/kg, n=7) | Drug-related hyperglycemia, all grades (cohort 4, 0.8 mg/kg, n=7)
9 (16) n (%): Drug-related diarrhea, all grades (total, n=57) | Drug-related rash/desquamation, all grades (total, n=57)
3 (12) n (%): Drug-related vomiting, all grades [2]
1 (2) n (%): Drug-related diarrhea, grade 3 (total, n=57)
49 (86) n (%): Any drug-related AE (total, n=57)
21 (37) n (%): Drug-related nausea, all grades (total, n=57)
7%: drug-related rash, grade 3 (all patients, n=57, text)
20 (80) n (%): Any drug-related AE [2]
5 (56) n (%): Drug-related AEs of grade 3 (NHL expansion, 0.8 mg/kg, n=9)
2 (67) n (%): Drug-related AEs of grade 3 (cohort 2, 0.2 mg/kg, n=3) | Drug-related diarrhea, all grades (cohort 2, 0.2 mg/kg, n=3) | Any drug-related AE (cohort 3, 0.4 mg/kg, n=3) | Drug-related AEs of grade 3 (cohort 5, 1.2 mg/kg, n=3)
5 (83) n (%): Any drug-related AE [1]
17 (30) n (%): Drug-related hyperglycemia, grade 3 (total, n=57)
1 (11) n (%): Drug-related AEs of grade 4 (NHL expansion, 0.8 mg/kg, n=9) | Drug-related rash/desquamation, grade 3 (NHL expansion, 0.8 mg/kg, n=9) | Drug-related vomiting, all grades (NHL expansion, 0.8 mg/kg, n=9)
0 n (%): Drug-related diarrhea, grade 3 (NHL expansion, 0.8 mg/kg, n=9) | Drug-related fatigue, grade 3 (NHL expansion, 0.8 mg/kg, n=9) | Drug-related nausea, grade 3 (NHL expansion, 0.8 mg/kg, n=9) | Drug-related oral cavity mucositis, grade 3 (NHL expansion, 0.8 mg/kg, n=9) | Drug-related vomiting, grade 3 (NHL expansion, 0.8 mg/kg, n=9) | Drug-related AEs of grade 3 (cohort 1, 0.1 mg/kg, n=1) | Drug-related AEs of grade 4 (cohort 1, 0.1 mg/kg, n=1) | Drug-related diarrhea, all grades (cohort 1, 0.1 mg/kg, n=1) | Drug-related diarrhea, grade 3 (cohort 1, 0.1 mg/kg, n=1) | Drug-related fatigue, all grades (cohort 1, 0.1 mg/kg, n=1) | Drug-related fatigue, grade 3 (cohort 1, 0.1 mg/kg, n=1) | Drug-related hyperglycemia, all grades (cohort 1, 0.1 mg/kg, n=1) | Drug-related hyperglycemia, grade 3 (cohort 1, 0.1 mg/kg, n=1) | Drug-related hypertension, all grades (cohort 1, 0.1 mg/kg, n=1) | Drug-related hypertension, grade 3 (cohort 1, 0.1 mg/kg, n=1) | Drug-related nausea, all grades (cohort 1, 0.1 mg/kg, n=1) | Drug-related nausea, grade 3 (cohort 1, 0.1 mg/kg, n=1) | Drug-related oral cavity mucositis, all grades (cohort 1, 0.1 mg/kg, n=1) | Drug-related oral cavity mucositis, grade 3 (cohort 1, 0.1 mg/kg, n=1) | Drug-related rash/desquamation, all grades (cohort 1, 0.1 mg/kg, n=1) | Drug-related rash/desquamation, grade 3 (cohort 1, 0.1 mg/kg, n=1) | Drug-related vomiting, all grades (cohort 1, 0.1 mg/kg, n=1) | Drug-related vomiting, grade 3 (cohort 1, 0.1 mg/kg, n=1) | Drug-related AEs of grade 4 (cohort 2, 0.2 mg/kg, n=3) | Drug-related fatigue, grade 3 (cohort 2, 0.2 mg/kg, n=3) | Drug-related hyperglycemia, grade 3 (cohort 2, 0.2 mg/kg, n=3) | Drug-related hypertension, all grades (cohort 2, 0.2 mg/kg, n=3) | Drug-related hypertension, grade 3 (cohort 2, 0.2 mg/kg, n=3) | Drug-related nausea, grade 3 (cohort 2, 0.2 mg/kg, n=3) | Drug-related oral cavity mucositis, grade 3 (cohort 2, 0.2 mg/kg, n=3) | Drug-related rash/desquamation, all grades (cohort 2, 0.2 mg/kg, n=3) | Drug-related rash/desquamation, grade 3 (cohort 2, 0.2 mg/kg, n=3) | Drug-related vomiting, grade 3 (cohort 2, 0.2 mg/kg, n=3) | Drug-related AEs of grade 4 (cohort 3, 0.4 mg/kg, n=3) | Drug-related diarrhea, all grades (cohort 3, 0.4 mg/kg, n=3) | Drug-related diarrhea, grade 3 (cohort 3, 0.4 mg/kg, n=3) | Drug-related fatigue, all grades (cohort 3, 0.4 mg/kg, n=3) | Drug-related fatigue, grade 3 (cohort 3, 0.4 mg/kg, n=3) | Drug-related hyperglycemia, grade 3 (cohort 3, 0.4 mg/kg, n=3) | Drug-related nausea, all grades (cohort 3, 0.4 mg/kg, n=3) | Drug-related nausea, grade 3 (cohort 3, 0.4 mg/kg, n=3) | Drug-related oral cavity mucositis, all grades (cohort 3, 0.4 mg/kg, n=3) | Drug-related oral cavity mucositis, grade 3 (cohort 3, 0.4 mg/kg, n=3) | Drug-related rash/desquamation, all grades (cohort 3, 0.4 mg/kg, n=3) | Drug-related rash/desquamation, grade 3 (cohort 3, 0.4 mg/kg, n=3) | Drug-related vomiting, all grades (cohort 3, 0.4 mg/kg, n=3) | Drug-related vomiting, grade 3 (cohort 3, 0.4 mg/kg, n=3) | Drug-related AEs of grade 4 (cohort 4, 0.8 mg/kg, n=7) | Drug-related diarrhea, grade 3 (cohort 4, 0.8 mg/kg, n=7) | Drug-related fatigue, all grades (cohort 4, 0.8 mg/kg, n=7) | Drug-related fatigue, grade 3 (cohort 4, 0.8 mg/kg, n=7) | Drug-related hypertension, grade 3 (cohort 4, 0.8 mg/kg, n=7) | Drug-related nausea, grade 3 (cohort 4, 0.8 mg/kg, n=7) | Drug-related oral cavity mucositis, all grades (cohort 4, 0.8 mg/kg, n=7) | Drug-related oral cavity mucositis, grade 3 (cohort 4, 0.8 mg/kg, n=7) | Drug-related rash/desquamation, all grades (cohort 4, 0.8 mg/kg, n=7) | Drug-related rash/desquamation, grade 3 (cohort 4, 0.8 mg/kg, n=7) | Drug-related vomiting, grade 3 (cohort 4, 0.8 mg/kg, n=7) | Drug-related diarrhea, all grades (cohort 5, 1.2 mg/kg, n=3) | Drug-related diarrhea, grade 3 (cohort 5, 1.2 mg/kg, n=3) | Drug-related fatigue, all grades (cohort 5, 1.2 mg/kg, n=3) | Drug-related fatigue, grade 3 (cohort 5, 1.2 mg/kg, n=3) | Drug-related hypertension, all grades (cohort 5, 1.2 mg/kg, n=3) | Drug-related hypertension, grade 3 (cohort 5, 1.2 mg/kg, n=3) | Drug-related nausea, grade 3 (cohort 5, 1.2 mg/kg, n=3) | Drug-related oral cavity mucositis, all grades (cohort 5, 1.2 mg/kg, n=3) | Drug-related oral cavity mucositis, grade 3 (cohort 5, 1.2 mg/kg, n=3) | Drug-related rash/desquamation, all grades (cohort 5, 1.2 mg/kg, n=3) | Drug-related rash/desquamation, grade 3 (cohort 5, 1.2 mg/kg, n=3) | Drug-related vomiting, grade 3 (cohort 5, 1.2 mg/kg, n=3) | Drug-related AEs of grade 4 [1] | Drug-related diarrhea, grade 3 [1] | Drug-related fatigue, all grades [1] | Drug-related fatigue, grade 3 [1] | Drug-related nausea, grade 3 [1] | Drug-related oral cavity mucositis, all grades [1] | Drug-related oral cavity mucositis, grade 3 [1] | Drug-related vomiting, all grades [1] | Drug-related vomiting, grade 3 [1] | Drug-related AEs of grade 4 [2] | Drug-related diarrhea, grade 3 [2] | Drug-related fatigue, grade 3 [2] | Drug-related nausea, grade 3 [2] | Drug-related oral cavity mucositis, grade 3 [2] | Drug-related vomiting, grade 3 [2] | Drug-related fatigue, grade 3 (total, n=57) | Drug-related nausea, grade 3 (total, n=57) | Drug-related oral cavity mucositis, grade 3 (total, n=57) | Drug-related vomiting, grade 3 (total, n=57)
63%: Drug-related hyperglycemia, all grades (all patients, n=57, text)
8 (89) n (%): Any drug-related AE (NHL expansion, 0.8 mg/kg, n=9) | Drug-related hyperglycemia, all grades (NHL expansion, 0.8 mg/kg, n=9)
7 (78) n (%): Drug-related nausea, all grades (NHL expansion, 0.8 mg/kg, n=9)
37%: Drug-related nausea, all grades (all patients, n=57, text, all events grade ≤2)
1 (100) n (%): Any drug-related AE (cohort 1, 0.1 mg/kg, n=1)
7 (12) n (%): Drug-related vomiting, all grades (total, n=57)
2%: diarrhea, grade ≥3 (all patients, n=57, text) | hyperglycemia grade 4, regardless of causality (n=57, text)
no DLTs: dose-limiting toxicities (DLTs) (0.8 mg/kg dose-escalation cohort)
8 (14) n (%): Drug-related hypertension, grade 3 (total, n=57)
2 (4)^b n (%): Drug-related AEs of grade 4 (total, n=57)
5 (20) n (%): Drug-related hypertension, all grades [2]
11%: serious drug-related AEs (six of 57 patients)
6 (24) n (%): Drug-related rash/desquamation, all grades [2]
2 (8) n (%): Drug-related diarrhea, all grades [2] | Drug-related fatigue, all grades [2] | Drug-related hypertension, grade 3 [2] | Drug-related oral cavity mucositis, all grades [2] | Drug-related rash/desquamation, grade 3 [2]
no patients: diabetic ketoacidosis (during the study)
1 (17) n (%): Drug-related diarrhea, all grades [1] | Drug-related hyperglycemia, all grades [1] | Drug-related hyperglycemia, grade 3 [1] | Drug-related rash/desquamation, all grades [1] | Drug-related rash/desquamation, grade 3 [1]
4%: patients with drug-related grade 4 AEs (two patients, three events)
12 (48) n (%): Drug-related AEs of grade 3 [2]
